PKA-R1A activ = activates the PKA-R1A holoenzyme complex | P00514+P68181 | PKA-R1A dissociation, Cy5-IP20 fluorescence polarization; scaled: DMSO 0%, 113 µM cGMP 100% | activation, % at 11.4 µM | 0.083% of 340,000 active | AID 504707;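 active = percent activation above the mean of all tested compounds plus 3 SD, cut at about 19% in these data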;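 note: higher means more PKAc released from R1A so a rise in polarization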
CAL PDZ FP-1 = human CAL PDZ-peptide interaction inhibition. 0.02% of 330,000 active. inhibition, % at 20 µM. purified CAL PDZ, TMR-peptide fluorescence polarization, 1 h. Q9HD26. AID 504414;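 active = highest replicate inhibition of at least 40%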
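Test system: tagged CAL PDZ domain / Buffer or medium: sodium phosphate/NaCl buffer pH 7.4 with TCEP, IgG, Thesit / Reagent: TMR-labelled reporter peptide T*-PRC34 bound in PDZ groove / Compound dosing: single point, 20 µM / Schedule: 1 h incubation at room temperature before polarization reading / Technique: fluorescence polarization (mP) / Benchmarks: unlabelled peptide, DMSO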
PKA-R2B act = PKA-R2B complex activation | activation, % at 11.4 µM | PKA-R2B holoenzyme dissociation, Cy5-IP20 fluorescence polarization; R2B truncated from residue 108, S112A mutant; 0% DMSO only, 100% 113 µM cGMP | 0.079% of 340,000 active | AID 504700;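 active = activation above a cutoff set at the mean over all compounds plus 3 SD, cut at about 18% in these data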;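 note: higher means more holoenzyme dissociation and a rise in polarization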
NTR1 ag = NTR1 (human) agonism | P30989 | NTR1-U2OS beta-arrestin-GFP spot imaging, agonist mode | activation, % at 20 µM | 0.17% of 330,000 active;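 active = activation at or above 40% of the spot to cytoplasm intensity ratio, with at least 20 cells analyzed; inconclusive = wells under 20 cells, flagged as cytotoxic or low count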
Target sequence (P30989 whole entry, looked up): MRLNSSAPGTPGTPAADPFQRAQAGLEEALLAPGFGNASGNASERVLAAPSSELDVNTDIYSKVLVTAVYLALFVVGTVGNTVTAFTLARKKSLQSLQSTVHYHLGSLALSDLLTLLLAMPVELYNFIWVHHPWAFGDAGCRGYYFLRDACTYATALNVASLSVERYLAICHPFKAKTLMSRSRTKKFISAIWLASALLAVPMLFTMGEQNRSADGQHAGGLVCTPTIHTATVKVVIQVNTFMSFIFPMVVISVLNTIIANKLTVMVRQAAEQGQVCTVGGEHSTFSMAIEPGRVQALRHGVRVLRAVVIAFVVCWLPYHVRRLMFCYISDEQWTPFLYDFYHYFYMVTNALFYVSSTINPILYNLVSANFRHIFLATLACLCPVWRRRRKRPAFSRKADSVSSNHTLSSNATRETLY
CAL PDZ FP-2 = blocks peptide binding to the human CAL PDZ domain; 0.92% of 300,000 active; inhibition, % at 24.9 µM; Q9HD26; purified CAL PDZ, TMR-peptide fluorescence polarization, 1 h; AID 602252;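 active = mean inhibition of at least 30% with at least half of replicates also reaching 30%; inconclusive = no clear call, values can overlap the other calls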
dFosB activator = mouse delta FosB homodimer activation; 0.99% of 340,000 active; activation, % at 25 µM; purified delta FosB, TAMRA-CDK5 oligo fluorescence polarization; percent of positive-control signal above neutral wells; AID 493131;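 active = mean activation above about 17%, with every replicate also reaching it, limit read from the data, passing the limit was not always enough; inconclusive = only one of the two conditions met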
Of the large screens only hits and unclear results are named; the others gave an inactive call. The list is not random: actives were taken first. Their share in the collection is about 2%.

CN(C)S(=O)(=O)c1cccc(C(=O)Nc2ccc(S(=O)(=O)N3CCCC3)cc2)c1	none
CC[C@@H](C)[C@H](CNC)NC[C@@H](Cc1cccc2ccccc12)NCCc1cccc(C(F)(F)F)c1	dFosB activator 19
CC(NC(=O)C12CC3CC(C1)CC(n1cncn1)(C3)C2)C12CC3CC(CC(C3)C1)C2 (centres undefined)	CAL PDZ FP-2 57
CCOc1ccc(NS(=O)(=O)c2ccc(NC(=O)c3ccccc3C(=O)O)cc2)cc1	CAL PDZ FP-2 75.8
CCCCCCCCCCOC(=O)Cn1c(COc2ccccc2)[n+](C)c2ccccc21	dFosB activator 35
O=C(CC1NC(=O)NC1=O)Nc1ccc(Cl)cc1 (centres undefined)	none
O=C(CSc1nnc(CNC(=O)c2cccs2)o1)Nc1ccc(Br)cc1	CAL PDZ FP-2 44
Nc1ccc(Cc2ccc(N)c(O)c2)cc1O	dFosB activator 44 (no result: CAL PDZ FP-1, NTR1 ag)
O=C(COc1ccccc1)Nc1nnc(S(=O)(=O)Nc2ccccc2)s1	none (no result: CAL PDZ FP-2)
C=CCOc1ccc(/C=C/C(=O)OCC(=O)N2CCN(S(=O)(=O)c3ccc(C)cc3C)CC2)cc1	CAL PDZ FP-2 47.1 (no result: NTR1 ag)
Cc1cccc(C)c1NC(=O)C(NC=O)c1ccccc1Cl (centres undefined)	none
COCCn1c(SCC(=O)Nc2ccc(OC)c(S(N)(=O)=O)c2)nc2ccccc2c1=O	CAL PDZ FP-2 41
COc1cccc(/C=C/C(=O)NCc2cn3cc(Cl)ccc3n2)c1	dFosB activator 17
Cc1noc(NS(=O)(=O)c2ccc(NS(=O)(=O)c3ccc(C(C)(C)C)cc3)cc2)c1C	none (no result: CAL PDZ FP-1, NTR1 ag, CAL PDZ FP-2, dFosB activator)
CCN1CCN(c2ccc(S(=O)(=O)N3CCOCC3)cc2NC(=O)c2ccc(C(F)(F)F)cc2)CC1	none
COc1cc(/C=N/n2c(-c3cc(C)[nH]n3)n[nH]c2=S)cc(OC)c1OC	CAL PDZ FP-2 34
O=C1CN(C(=O)COC(=O)C23CC4CC(CC(O)(C4)C2)C3)c2ccccc2N1	CAL PDZ FP-2 39
Cn1c(SCC(=O)N/N=C/C=C\c2ccccc2[N+](=O)[O-])nc2ccccc21	dFosB activator 20
CCC(C)(C(=O)NC1CCCC1)N(C(=O)CC1NC(=O)NC1=O)c1ccc(C)cc1 (centres undefined)	CAL PDZ FP-2 60
COc1ccccc1C=NN=C(NN=Cc1ccccc1OC)NN=Cc1ccccc1OC	dFosB activator 44 (no result: NTR1 ag)
COc1cc([N+](=O)[O-])ccc1NC(=O)/C=C\C(=O)O	none
CCCC(C)NC(=O)CSc1nnc(-c2c[nH]c3ccccc23)o1 (centres undefined)	CAL PDZ FP-2 46.4
COc1ccc(/C=N/Nc2cc(C)nc3ccccc23)cc1	dFosB activator 53
COc1ccc(Cl)cc1S(=O)(=O)N1CCC(C(=O)NC2CCCC2)CC1	none
N#CCCN(Cc1ccccc1)C(=O)c1cccs1	CAL PDZ FP-2 active
CCOc1cc(N2CCOCC2)c(OCC)cc1NC(=O)c1cc(C)cc(C)c1	CAL PDZ FP-2 76
O=C1CN(C(=O)COc2ccccc2Cl)c2ccccc2N1	CAL PDZ FP-2 45
Clc1ccc(OCCOCCN2CCc3ccccc3C2)c(Cl)c1	none
COc1cc(-c2cc(C(=O)Nc3ccc(O)cc3)c3ccccc3n2)cc(OC)c1OC	none
Cc1cc(Cl)cc(C)c1OCC(=O)NC1CCCCCC1	CAL PDZ FP-2 48.5
CCOC(=O)c1cnc(SCc2nc(N)nc(Nc3ccc(C)cc3)n2)nc1N	dFosB activator 48 (no result: CAL PDZ FP-2)
CCN(CC(=O)Nc1ccc2c(c1)OCCO2)C(=O)/C=C/c1cc(Br)ccc1OC	none (no result: CAL PDZ FP-1, NTR1 ag, CAL PDZ FP-2, dFosB activator)
COc1cc([N+](=O)[O-])ccc1NC(=O)/C=C/C(=O)O	CAL PDZ FP-2 71.4
O=C(CCN1C(=O)/C(=C\c2ccccc2)SC1=S)NNC(=O)c1ccccc1O	dFosB activator 20.3
CC(=O)N1CCN(C(=O)c2cccc(S(=O)(=O)N3CCN(c4ccccc4)CC3)c2)CC1	none
COc1ccc(C(=O)Nc2ccccc2C(=O)NC(Cc2ccc(O)cc2)C(=O)NNC(=O)c2ccccc2)cc1 (centres undefined)	none
CCOc1c(C)cc(S(=O)(=O)NCc2ccccn2)c(C)c1C	CAL PDZ FP-2 66.7 (no result: CAL PDZ FP-1)
COc1cc2nc(Nc3ccc(F)cc3)nc(N)c2cc1OC	dFosB activator 20.8
COc1cccc(/C=N/Nc2ccccc2C(=O)O)c1O	CAL PDZ FP-2 80.8
Cn1c(CNC(=O)CNC(=O)c2ccc(C(C)(C)C)cc2)cc(=O)n(C)c1=O	none (no result: CAL PDZ FP-2)
Nc1ccccc1SCC(=O)Nc1ccc2c(c1)OCCO2	none
COc1ccc(CC(=O)NCCC(C)C)cc1S(=O)(=O)N1CCOCC1	CAL PDZ FP-2 42
O=C(CN1CCN(c2ccccc2O)CC1)Nc1ccc2c(c1)OCCCO2	none
CS(=O)(=O)c1cccc(-c2csc(N3CCC(C(N)=O)CC3)n2)c1	none
COc1ccccc1OCCNC(=O)CN1C(=O)NC2(CCCC2)C1=O	none
CN1CCN(C(=O)c2cc(-c3cccc(Cl)c3)on2)CC1	none
CC(=O)Nc1ccc(NC(=O)CCc2nc3ccccc3c(=O)[nH]2)cc1	none
Cc1cc(C)nc(Nc2nc(-c3ccccc3)cs2)n1	none
Cc1nn(-c2cc(N3CCCCCC3)ccc2[N+](=O)[O-])c(=O)c2ccccc12	none
Cc1n[nH]c(C)c1Sc1ccccc1[N+](=O)[O-]	none
COc1ccc(C(CNC(=O)CNC(=O)c2cccc(C)c2)N2CCCCC2)cc1 (centres undefined)	none (no result: NTR1 ag)
O=C(COC(=O)c1ccc(F)c(S(=O)(=O)N2CCOCC2)c1)c1ccccc1	none
COc1ccc(Oc2ncccc2NC(=O)c2cccc(C)c2C)cc1	none
N#Cc1ccc(C(=O)N2CCC3CC2c2cc(N4CCCCC4)ccc23)cc1 (centres undefined)	none (no result: CAL PDZ FP-1, NTR1 ag, CAL PDZ FP-2, dFosB activator)
Cc1[nH]c(=O)[nH]c(=O)c1/C=C/C(=O)O	CAL PDZ FP-2 69.8
O=S1(=O)N(Cc2ccccc2F)CCCN1Cc1c(F)cccc1Cl	none
CC(C)(C)C(=O)N/C(N)=N/c1nc2ccccc2o1	none
O=C(c1ccccn1)N1CC=C(c2ccccc2)CC1	CAL PDZ FP-2 194 (no result: NTR1 ag)
Cc1sc2nc(SCC(=O)Nc3cccc(S(N)(=O)=O)c3)[nH]c(=O)c2c1C	none
CCOc1ccc(-n2c(SCC(=O)Nc3nccs3)nc3c(c2=O)SCC3)cc1	none (no result: CAL PDZ FP-2)
Cn1c(=O)c2[nH]c(CCc3ccncc3)nc2n(C)c1=O	CAL PDZ FP-2 54.3 (no result: NTR1 ag)
COC(=O)Cc1c(O)ccn(Cc2ccccc2OC)c1=O	CAL PDZ FP-2 47

Screening results as filed in PubChem BioAssay.
